The values that follow come from ChEMBL document CHEMBL1137739, “Synthesis of chlorovinyl sulfones as structural analogs of chalcones and their antiplasmodial activities” (Eur J Med Chem, 2009).

SMILES strings stand for the structures.

Assay [1] has as its target T1, Histidine-rich protein PFHRP-II (Plasmodium falciparum) (UniProt P05227).
T1 sequence (whole entry): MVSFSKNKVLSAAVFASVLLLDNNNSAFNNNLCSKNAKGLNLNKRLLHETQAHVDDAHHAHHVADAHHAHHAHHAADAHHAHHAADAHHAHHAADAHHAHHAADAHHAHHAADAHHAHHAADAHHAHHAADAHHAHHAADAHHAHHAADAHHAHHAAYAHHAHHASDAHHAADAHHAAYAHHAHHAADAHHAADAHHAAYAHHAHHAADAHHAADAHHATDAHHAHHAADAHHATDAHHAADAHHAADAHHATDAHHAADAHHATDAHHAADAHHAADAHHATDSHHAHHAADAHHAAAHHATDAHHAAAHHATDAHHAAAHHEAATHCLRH
Nature of the assay: Inhibition of acetate buffer-induced hemozoin formation at 1.25 to 25 mM/well after 48 hrs. The format is functional. The arrangement: scale not given: the % may be the effect or the level left. The gist of the method: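 Hemin chloride solution (4 mM, in DMSO) was mixed in triplicate with compounds in DMSO at final 1.25–25 per well. Controls were water or DMSO. Reaction was started with 0.2 M acetate buffer pH 4.4 and run at 37 °C for 48 h. Pellets were centrifuged, washed twice with DMSO, dissolved in 0.2 N NaOH, diluted 1:2 in 0.1 N NaOH, and absorbance read at 405 nm.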

Assay [2] has as its system Plasmodium falciparum. In words: Antimalarial activity as inhibition of chloroquine-resistant Plasmodium falciparum mediated mice (Mus musculus) hemoglobin hydrolysis at 5 mM after 18 hrs. The arrangement: scale not given: the % may be the effect or the level left. The format is functional. The gist of the method:
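Parasite extract was incubated with native mouse haemoglobin, GSH (10 mM as added) and 0.2 M acetate buffer pH 5.4, with inhibitors added in DMSO, at 37 °C for 18 h. Reactions were stopped with reducing sample buffer and run on SDS-PAGE. Digestion was scored by densitometry of the 14 kDa globin band against a DMSO control, as intensity/mm2 ± SD.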

Assay [3] relates to Plasmodium falciparum. Nature of the assay: Antimalarial activity as parasite development after 48 hrs against chloroquine-sensitive Plasmodium falciparum W2 by FACS analysis. The format is functional, organism-based. The following applies: W2, 48 h, in the assay text read “chloroquine-resistant” for “chloroquine-sensitive”. In outline: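 Sorbitol-synchronized ring-stage P. falciparum W2, started at 0.1% parasitemia, grown in RPMI-1640 with 10% human serum under 3% O2/6% CO2/91% N2. Inhibitors were added from 1000× DMSO stocks for 48 h with no medium change. Cells were fixed in 1% formaldehyde/PBS pH 7.4 for 48 h at room temperature, then stained with 1 nM YOYO in 0.1% Triton X-100/PBS. Nucleated erythrocytes were counted by flow cytometry. IC50 came from nonlinear fits of % control parasitemia against concentration, duplicate experiments.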

In assay [4] the test system is Plasmodium berghei. In words: Antimalarial activity as reduced parasitaemia at day 4 in Peter's assay against Plasmodium berghei ANKA infected in NIH mice (Mus musculus) at 20 mg/kg intraperitoneal dose 2 hrs post infection then daily over 4 days. The format is functional. The arrangement: scale not given: the % may be the effect or the level left. In outline: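 NIH mice (18–23 g) were infected i.p. with 10^6 P. berghei-infected red cells. Compound was dissolved in DMSO (0.1 M), diluted in 2% saline–Tween 20, and given at 20 mg/kg i.p. once daily for 4 days, starting 2 h after infection. Day-4 parasitemia was read from Giemsa-stained smears as % of untreated controls. Survival was also recorded. Analysis used one-way ANOVA and t-tests.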

Assay [5] has as its system Plasmodium berghei. In words: Antimalarial activity as survival in Peter's assay at day 4 against Plasmodium berghei ANKA infected in NIH mice (Mus musculus) at 20 mg/kg intraperitoneal dose 2 hrs post infection then daily over 4 days.
For assay [6], the system named is Plasmodium berghei. In words: Antimalarial activity as reduced parasitaemia at day 4 in Peter's assay against Plasmodium berghei ANKA infected in NIH mice (Mus musculus) at 25 mg/kg intraperitoneal dose 2 hrs post infection then daily for 4 days. The format is functional. The arrangement: scale not given: the % may be the effect or the level left. In outline: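 Chloroquine reference arm: NIH mice (18–23 g) were infected i.p. with 10^6 P. berghei-infected red cells and given 25 mg/kg once daily for 4 days, starting 2 h post-infection. Day-4 parasitemia was counted on Giemsa-stained smears, expressed relative to untreated controls, with survival recorded.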

Assay [7] has as its system Plasmodium berghei. Nature of the assay: Antimalarial activity as survival at day 4 in Peter's assay against Plasmodium berghei ANKA infected NIH mice (Mus musculus) at 25 mg/kg intraperitoneal dose 2 hrs post infection then daily for 4 days. The format is functional. In outline: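 NIH mice (18–23 g) were infected i.p. with 10^6 P. berghei-infected erythrocytes. Dosing started 2 h later, i.p. once daily for 4 days, with compounds at 20 mg/kg and chloroquine at 25 mg/kg, from 0.1 M DMSO stocks diluted in 2% saline–Tween 20. Day-4 parasitaemia was read from Giemsa smears as % of untreated control, and survival as % of mice. Analysis used one-way ANOVA and t-tests.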

On to `COc1cc(OC)c(/C=C(\Cl)S(=O)(=O)c2ccccc2)c(OC)c1`, for which the Activity (in assay [1]; with Plasmodium falciparum [2]) was less than 5% each time. Half-maximal inhibition with Plasmodium falciparum [3] (IC50) was put at 10 µM.

Regarding `COc1cc(/C=C(\Cl)S(=O)(=O)c2ccccc2)cc(OC)c1OC`, the Activity (in assay [1]; with Plasmodium falciparum [2]) was less than 5% in each case. The IC50 in the assay on Plasmodium falciparum [3] worked out at 10 µM.

In the case of `O=S(=O)(/C(Cl)=C/c1cc2ccccc2nc1Cl)c1ccccc1`, the Activity in assay [1] was less than 5%; in the assay on Plasmodium falciparum [2] it was 28.49%. Further, half-maximal inhibition with Plasmodium falciparum [3] (IC50) was put at 0.025 µM.

In the case of `N#Cc1ccc(/C=C(\Cl)S(=O)(=O)c2ccccc2)cc1`, the results for the Activity (in assay [1]; in the assay with Plasmodium falciparum [2]) were less than 5% and 44.73%, respectively. Besides, the IC50 in the assay with Plasmodium falciparum [3] was more than 10 µM.

As to `O=S(=O)(/C(Cl)=C/c1ccc(Cl)cc1)c1ccccc1`, the Activity in assay [1] is less than 5%; in the assay on Plasmodium falciparum [2], 74.92%. It took 0.083 µM to reach half-maximal inhibition with Plasmodium falciparum [3] (IC50).

With `O=S(=O)(/C(Cl)=C/c1ccc(F)cc1)c1ccccc1`, the figures for the Activity (in assay [1]; in the assay on Plasmodium falciparum [2]) were less than 5% and 52.72%, respectively. The same molecule showed an IC50 in the assay on Plasmodium falciparum [3] of more than 10 µM.

Turning to `COc1cc(OC)c(OC)cc1/C=C(\Cl)S(=O)(=O)c1ccccc1`, the Activity in assay [1] was less than 5%; with Plasmodium falciparum [2], 11.07%. In the assay with Plasmodium falciparum [3], this molecule gave an IC50 of more than 10 µM.

Regarding `O=S(=O)(/C(Cl)=C/c1ccc(Cl)c(Cl)c1)c1ccccc1`, the Activity in assay [1] was less than 5%; with Plasmodium falciparum [2] it was 95.04%; with Plasmodium berghei [4], 13.4%; in the assay with Plasmodium berghei [5], 50%. The IC50 with Plasmodium falciparum [3] came to 0.059 µM.

Consider `O=S(=O)(/C(Cl)=C/c1ccc(Cl)cc1Cl)c1ccccc1`, for which the Activity in assay [1] was less than 5%; in the assay on Plasmodium falciparum [2] it was 75.3%. This molecule also registered an IC50 in the assay with Plasmodium falciparum [3] of 0.96 µM.

Turning to `CC(=O)N[C@@H](CC(C)C)C(=O)N[C@@H](CC(C)C)C(=O)N[C@H](C=O)CCCNC(=N)N` [LEUPEPTIN], the Activity in the assay on Plasmodium falciparum [2] was determined as 89.75%.

As to `O=S(=O)(/C(Cl)=C/c1ccc2c(c1)OCO2)c1ccccc1`, the Activity in assay [1] was less than 5%; with Plasmodium falciparum [2], 37.34%. Also, half-maximal inhibition in the assay on Plasmodium falciparum [3] (IC50) was put at 0.053 µM.

Consider `O=[N+]([O-])c1ccc(/C=C(\Cl)S(=O)(=O)c2ccccc2)cc1`, for which the figures for the Activity (in assay [1]; in the assay with Plasmodium falciparum [2]) were less than 5% and 79.19%, respectively. The molecule also registered an IC50 in the assay on Plasmodium falciparum [3] of 0.073 µM.

As to `CCN(CC)CCCC(C)Nc1ccnc2cc(Cl)ccc12` (stereo not drawn) [CHLOROQUINE], the Activity in assay [1] worked out at 84.2%; with Plasmodium falciparum [2] it was 26.92%; with Plasmodium berghei [6], 3%; with Plasmodium berghei [7], 30 days.

Turning to `O=S(=O)(/C(Cl)=C/c1ccc2ccccc2c1)c1ccccc1`, the Activity in assay [1] was less than 5%; with Plasmodium falciparum [2] it was 84.59%; in the assay with Plasmodium berghei [4], 6.25%; in the assay with Plasmodium berghei [5], 72%. In the assay with Plasmodium falciparum [3], this molecule displayed an IC50 of 0.058 µM.

In the case of `O=S(=O)(/C(Cl)=C/c1ccccc1Cl)c1ccccc1`, the Activity was less than 5% in assay [1] and 65.81% in the assay on Plasmodium falciparum [2]. This molecule gave an IC50 in the assay on Plasmodium falciparum [3] of more than 10 µM.

In the assay on Plasmodium falciparum [2], `CC(C)CC(=O)N[C@H](C(=O)N[C@H](C(=O)N[C@@H](CC(C)C)[C@@H](O)CC(=O)N[C@@H](C)C(=O)N[C@@H](CC(C)C)[C@@H](O)CC(=O)O)C(C)C)C(C)C` [PEPSTATIN] gave an Activity of 93.77%.

For `O=S(=O)(/C(Cl)=C/c1cccc2ccccc12)c1ccccc1`, the Activity was less than 5% in assay [1] and 76.69% with Plasmodium falciparum [2]. Also, in the assay with Plasmodium falciparum [3], the IC50 turned out to be 0.075 µM.

Consider `O=S(=O)(/C(Cl)=C/c1ccccc1)c1ccccc1`, for which the results for the Activity (in assay [1]; in the assay on Plasmodium falciparum [2]) were less than 5% and 59.33%, respectively. Further, the IC50 in the assay with Plasmodium falciparum [3] was more than 10 µM.

For the molecule `COc1ccc(/C=C(\Cl)S(=O)(=O)c2ccccc2)cc1`, the Activity (in assay [1]; with Plasmodium falciparum [2]) was less than 5% in each case. This molecule also returned an IC50 in the assay on Plasmodium falciparum [3] of 0.47 µM.

For orientation: IC50 means the concentration that inhibits the measured activity by half.
